In PubChem BioAssay AID463201 (Sanford-Burnham Center for Chemical Genomics, 2010):
Calls of active or inactive are those of the source.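 The calls were made as follows: active = activation above 50% at 10 µM in both replicate datasets; inactive = the rest.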

Target: Vasopressin V2 receptor (Homo sapiens) (UniProt P30518)
Experiment: agonism at AVPR2 via arrestin translocation – imaging, beta-arrestin-GFP, U2OS, agonist mode, selectivity assay for GPR35 antagonist project, SAR follow-up (AID 463201)
Settings: U2OS V2R beta-arrestin-GFP translocation imaging, 40 min; at 10 µM; hits give high values
Procedure, shortened: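 Material – U2OS cells stably expressing human vasopressin receptor and beta-arrestin2-GFP · Medium – serum-free culture medium during compound exposure · Dosing – 10 µM single dose, 0.1% DMSO · Timing – compound exposure 40 min at 37 °C, then fixation · Signal – fluorescence imaging at 40x of arrestin-GFP spots after 1% PFA fixation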

Sequence of Vasopressin V2 receptor (Homo sapiens) (P30518 whole entry, looked up): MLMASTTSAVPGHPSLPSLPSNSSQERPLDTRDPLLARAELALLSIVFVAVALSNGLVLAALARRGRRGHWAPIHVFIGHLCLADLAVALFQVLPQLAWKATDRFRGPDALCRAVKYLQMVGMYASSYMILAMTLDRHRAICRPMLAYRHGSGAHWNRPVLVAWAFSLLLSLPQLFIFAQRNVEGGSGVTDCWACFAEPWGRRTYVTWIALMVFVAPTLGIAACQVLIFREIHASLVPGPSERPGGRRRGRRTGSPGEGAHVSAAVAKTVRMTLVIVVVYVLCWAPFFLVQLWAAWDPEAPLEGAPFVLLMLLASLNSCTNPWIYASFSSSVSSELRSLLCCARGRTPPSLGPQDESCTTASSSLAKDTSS

activation | Compound
1.45% (inactive) | O=C(CCCN1C(=O)/C(=C/c2ccccc2)SC1=S)Nc1ccc(C(=O)O)c(O)c1
-0.18% (inactive) | O=C(Nc1ccc2nc(SCc3ccccc3)sc2c1)c1ccccc1C(=O)N1CCOCC1
0.29% (inactive) | O=C(CCCN1C(=O)/C(=C\c2ccccc2)SC1=S)Nc1ccc(C(=O)O)cc1
-0.03% (inactive) | COc1ccc(/C=C2\SC(=S)N(CCCC(=O)Nc3ccc(O)cc3)C2=O)cc1
-0.08% (inactive) | Cc1ccc(Cn2ncc3c(N4CCN(c5ccccc5C)CC4)ncnc32)cc1
-0.13% (inactive) | Cc1nc(N2CCC(C)CC2)c2c(C)c(C(=O)Nc3ccc4c(c3)OCCO4)sc2n1
-0.18% (inactive) | COc1cccc(/C=C2\SC(=S)N(CCCC(=O)Nc3ccc(C(=O)O)cc3)C2=O)c1
0.21% (inactive) | O=C(CCCN1C(=O)/C(=C/c2ccc3c(c2)OCO3)SC1=S)Nc1ccc(C(=O)O)c(O)c1
-0.21% (inactive) | O=C(CCCN1C(=O)S/C(=C/c2ccccc2)C1=S)Nc1ccc(C(=O)O)cc1
-0.11% (inactive) | CC(/C=C1\SC(=S)N(CCCC(=O)Nc2ccc(C(=O)O)cc2)C1=O)=C\c1ccccc1
0.66% (inactive) | O=C(CCCN1C(=O)/C(=C\c2ccccc2)SC1=S)Nc1cccc(C(=O)O)c1
0.24% (inactive) | CCOc1ccc(NC(=O)CSc2nc3ccsc3c(=O)n2Cc2ccc(C(=O)O)cc2)cc1
-0.18% (inactive) | O=C(CCCN1C(=O)S/C(=C/C=C/c2ccccc2)C1=O)Nc1ccc(C(=O)O)cc1
-0.08% (inactive) | Clc1ccc(Cn2ncc3c(N4CCN(c5ccccc5)CC4)ncnc32)cc1
0.05% (inactive) | CCOC(=O)c1ccc(NC(=O)CCCN2C(=O)/C(=C/c3ccc(C)cc3)SC2=S)cc1
0.71% (inactive) | O=C(Nc1ccc2nc(SCc3ccc(Cl)cc3)sc2c1)c1ccccc1C(=O)N1CCOCC1
-0.18% (inactive) | Cc1ccc(/C=C2\SC(=S)N(CCCC(=O)Nc3ccc(O)cc3)C2=O)cc1
0.21% (inactive) | CC(/C=C1\SC(=S)N(CCCC(=O)Nc2ccc(C(=O)O)c(O)c2)C1=O)=C\c1ccccc1
-0.34% (inactive) | O=C(CCCN1C(=O)/C(=C/c2ccc3c(c2)OCO3)SC1=S)Nc1ccc(C(=O)O)cc1
-0.03% (inactive) | Cc1c(C(=O)Nc2ccc3c(c2)OCCO3)sc2ncnc(N3CCC(C)CC3)c12
-0.32% (inactive) | COc1ccc(/C=C2/SC(=S)N(CCCC(=O)Nc3ccc(O)cc3)C2=O)cc1
-0.05% (inactive) | CC(C)(C)c1ccc(OCCC(=O)NCCc2ccc(S(N)(=O)=O)cc2)cc1
0.11% (inactive) | O=C(CCCN1C(=O)S/C(=C\C=C\c2ccccc2)C1=O)Nc1ccc(C(=O)O)cc1
-0.11% (inactive) | COc1ccc(/C=C2\SC(=S)N(CCCC(=O)Nc3cccc(C(=O)O)c3)C2=O)cc1OC
0.05% (inactive) | CC(C)c1ccc(NC(=O)CSc2nc3ccsc3c(=O)n2Cc2ccc(C(=O)O)cc2)cc1
-0.08% (inactive) | Cc1ccc(/C=C2\SC(=S)N(CCCC(=O)Nc3cccc(C(=O)O)c3)C2=O)cc1
-0.29% (inactive) | O=C(CCCN1C(=O)/C(=C/c2ccc3c(c2)OCO3)SC1=S)Nc1cccc(C(=O)O)c1
-0.16% (inactive) | Cc1ccccc1N1CCN(c2ncnc3c2cnn3Cc2ccc(Cl)cc2)CC1
-0.24% (inactive) | COc1ccc(/C=C2\SC(=S)N(CCCC(=O)Nc3ccc(C(=O)O)c(O)c3)C2=O)cc1OC
-0.5% (inactive) | CCc1ccc(/C=C2\SC(=S)N(CCCC(=O)Nc3ccc(C(=O)O)cc3)C2=O)cc1
